# Experimental data from the array DNA melting data of Ke et al. (doi:10.1101/2024.01.08.574731).
# Tests used:
# [1] = melting temperature; fluorescence melt of hairpins on a sequencing array, two-state fit, raised by 9.35 °C to match UV melts; details: sodium 0.088 M
# In short: (§1)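 Bootstrapped two-state fits yielded melting temperature and folding enthalpy for library hairpins. Cy3 fluorescence, with annealed Cy3 and quencher oligos, was imaged on a sequenced MiSeq flow cell in 50 mM Na-HEPES pH 8.0, 25 mM NaCl in 2.5 °C steps up to 60 °C, and normalised to pre-quench Cy3 and to control constructs. Four replicates were combined by inverse variance, and fitted temperatures were raised by 9.35 °C to match UV melts.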
# [2] = folding enthalpy; higher = less favourable; fluorescence melt of hairpins on a sequencing array, two-state fit; details: sodium 0.088 M
# In short: as §1
Sequence,Tm [1] [°C],folding enthalpy [2] [kJ/mol]
GGTTCCGAAAGGAAAACC ((((((....)))..))),43.6,-77.4
GGTTCCGAAAGGAAACC ((((((....))).))),53.7,-108
GGTTCCGAAAGGAAGACC ((((((....)))..))),42.1,-63.1
GGTTCCGAAAGGACAACC ((((((....)))..))),36.7,-83.4
GGTTCCGAAAGGACGACC ((((((....)))..))),37.4,-66.2
GGTTCCGAAAGGATTACC ((((((....)))..))),34.6,-83.5
GGTTCCGGAAACGGAGCC ((.((((....)))).)),58.4,-174
GGTTCGCCGAAAGGCACC (((..(((....)))))),30.1,-35.5
GGTTCGCGAAAGCGTACC (((.(((....))).))),56,-109
GGTTCGGAAACGAACC ((((((....)))))),67.3,-139
GGTTCGGGAAACCAAACC ((((.((....)).)))),40.4,-127
GGTTCGGGAAACTGAGCC ((.((.(....).)).)),39.3,-114
GGTTCTGGAAACGGAACC (((((.(....).))))),52.3,-188
GGTTCTGGAAACGGAATC (.(((.(....).))).),33,-78.3
GGTTGACCGAAAGGTACC (((..(((....)))))),36.4,-68.9
GGTTGAGAAATCAACC ((((((....)))))),53.3,-142
GGTTGCGAAAGCAACACC ((((((....)))..))),50,-34.6
GGTTGCGAAAGCAAGACC ((((((....)))..))),44.2,-61
GGTTGCGAAAGCACACC ((((((....))).))),53.4,-82.6
GGTTGCGAAAGCACCACC ((((((....)))..))),45.1,-48.5
GGTTGCGAAAGCACGACC ((((((....)))..))),40.6,-66.1
GGTTGCGAAAGCATAACC ((((((....)))..))),45.9,-85.9
GGTTGCGAAAGCATCACC ((((((....)))..))),36.2,-54.3

Sequence,Tm [1] [°C],folding enthalpy [2] [kJ/mol]
GGTTGCGAAAGCATTACC ((((((....)))..))),37.8,-74.2
GGTTGCGGAAACGCAGCC ((.((((....)))).)),63.5,-164
GGTTGCGGAAACGCGACC (((.(((....))).))),65.8,-158
GGTTGGACGAAAGTCACC (((..(((....)))))),34.1,-51.1
GGTTGGCGAAAGCCTACC (((.(((....))).))),59.6,-106
GGTTGGGGAAACTCGACC (((.(.(....).).))),39.5,-96.9
GGTTGTACGAAAGTAACC (((..(((....)))))),38,-87.5
GGTTGTCGAAAGACCACC (((.(((....))).))),48.3,-110
GGTTGTGGAAACACAGTC (..((((....))))..),29.1,-55.2
GGTTGTGGAAACATAGCC ((.(.((....)).).)),31.6,-80
GGTTTACCGAAAGGTACC (((..(((....)))))),32.4,-40.8
GGTTTAGGAAACTAAACC (((((((....))))))),54.2,-228
GGTTTCGAAAGAAATACC ((((((....)))..))),32.7,-81.9
GGTTTCGAAAGAACCACC ((((((....)))..))),34.4,-71.5
GGTTTCGAAAGAATAACC ((((((....)))..))),31.5,-84.2
GGTTTCGAAAGAATACC ((((((....))).))),38,-107
GGTTTCGAAAGAATTACC ((((((....)))..))),27.9,-59.6
GGTTTCGGAAACAAAACC (((((.(....).))))),36.6,-95.1
GGTTTCGGAAACGAAACC (((((((....))))))),66.5,-192
GGTTTGCGAAAGCATACC (((.(((....))).))),52.9,-170
GGTTTGGCGAAAGCCACC (((..(((....)))))),31.9,-35.9
GGTTTGGGAAACCAAGCC ((.((((....)))).)),49.9,-140
GGTTTTCGAAAGAACACC (((.(((....))).))),42.8,-149

Sequence,Tm [1] [°C],folding enthalpy [2] [kJ/mol]
GGTTTTGAAAAAAACC ((((((....)))))),51.5,-111
GGTTTTGGAAACAAAATC (.(((((....))))).),41.5,-140
GGTTTTGGAAACAAAGCC ((.((((....)))).)),46,-122
GGTTTTTCGAAAGAAACC (((..(((....)))))),34,-78.7
GTAAAAACGAAAGTTTAC (((..(((....)))))),27.8,-47.6
GTAAAACGAAAGTTCTAC (((.(((....))).))),27.6,-58.1
GTAAAACGAAAGTTTAC (((.(((....)))))),35.2,-73
GTAAACGAAAGTTTAC ((((((....)))))),56,-147
GTAAAGCGAAAGCTGTAC (((.(((....))).))),44.4,-85.5
GTAAAGGCGAAAGCCTAC (((..(((....)))))),35,-42
GTAAATGGAAACGTTTAC (((((.(....).))))),35,-138
GTAACAGGAAACTGCTAC (((.(((....))).))),32,-122
GTAACCGAAAGGTCTAC ((((((....))).))),35.5,-56.2
GTAACCGAAAGGTTGTAC ((((((....)))..))),33.4,-43.4
GTAACTGGAAACAGTTGC (.(((((....))))).),47.4,-111
GTAAGACCGAAAGGTTAC (((..(((....)))))),30.3,-57.7
GTAAGACGAAAGTCATAC (((.(((....))).))),39.1,-86.3
GTAAGACGAAAGTCCTAC (((.(((....))).))),34.7,-65.6
GTAAGCCGAAAGGCATAC (((.(((....))).))),46.6,-76.8
GTAAGCCGAAAGGCGTAC (((.(((....))).))),54.4,-59
GTAAGCGAAAGCTACTAC ((((((....)))..))),47.5,-59.1
GTAAGCGAAAGCTCTTAC ((((((....)))..))),33.2,-53.3
